Reference: ChEMBL document CHEMBL2311453, “Tetrahydropyrroloquinolinone type dual inhibitors of aromatase/aldosterone synthase as a novel strategy for breast cancer patients with elevated cardiovascular risks” (J Med Chem, 2013)

Key:
V79MZh = assay: Selectivity factor, ratio of IC50 for human CYP11B1 to IC50 for human CYP11B2 expressed in hamster V79MZh cells; assay type: cell-based
Summary of the method: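 SF calculated as IC50(CYP11B1)/IC50(CYP11B2). Both IC50s come from V79MZh hamster fibroblasts expressing the human enzyme, with [1,2-³H]-11-deoxycorticosterone at 100 nM as substrate.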

[1] = molecular target: T1, Cytochrome P450 11B2, mitochondrial (Homo sapiens, UniProt P19099); assay: Inhibition of human CYP11B2 expressed in hamster V79MZh cells using [1,2-3H]-11-deoxy-corticosterone as substrate; assay type: cell-based
T1 sequence (P19099 whole entry): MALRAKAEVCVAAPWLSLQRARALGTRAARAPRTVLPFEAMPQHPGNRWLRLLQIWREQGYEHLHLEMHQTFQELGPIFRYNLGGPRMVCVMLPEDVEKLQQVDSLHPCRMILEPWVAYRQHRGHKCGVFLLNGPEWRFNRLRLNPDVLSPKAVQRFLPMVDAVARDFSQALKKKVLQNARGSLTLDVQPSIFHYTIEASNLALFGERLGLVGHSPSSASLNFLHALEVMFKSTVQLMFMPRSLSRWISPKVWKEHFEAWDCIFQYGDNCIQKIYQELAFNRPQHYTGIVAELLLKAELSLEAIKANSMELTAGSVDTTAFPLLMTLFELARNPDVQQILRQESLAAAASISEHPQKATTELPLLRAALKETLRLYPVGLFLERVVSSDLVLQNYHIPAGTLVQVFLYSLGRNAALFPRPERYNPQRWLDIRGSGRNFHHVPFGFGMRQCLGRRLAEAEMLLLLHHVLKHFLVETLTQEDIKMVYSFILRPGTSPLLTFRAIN
Summary of the method: (§1)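 V79MZh hamster fibroblasts stably expressing human CYP11B1 or CYP11B2, incubated with [1,2-³H]-11-deoxycorticosterone (100 nM) and inhibitor at varying concentrations. IC50 taken as mean of at least three experiments (relative SD under 25%).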

[2] = molecular target: T2, Cytochrome P450 11B1, mitochondrial (Homo sapiens, UniProt P15538); assay: Inhibition of human CYP11B1 expressed in hamster V79MZh cells using [1,2-3H]-11-deoxy-corticosterone as substrate; assay type: cell-based; summary of the method: as §1
T2 sequence (P15538 whole entry): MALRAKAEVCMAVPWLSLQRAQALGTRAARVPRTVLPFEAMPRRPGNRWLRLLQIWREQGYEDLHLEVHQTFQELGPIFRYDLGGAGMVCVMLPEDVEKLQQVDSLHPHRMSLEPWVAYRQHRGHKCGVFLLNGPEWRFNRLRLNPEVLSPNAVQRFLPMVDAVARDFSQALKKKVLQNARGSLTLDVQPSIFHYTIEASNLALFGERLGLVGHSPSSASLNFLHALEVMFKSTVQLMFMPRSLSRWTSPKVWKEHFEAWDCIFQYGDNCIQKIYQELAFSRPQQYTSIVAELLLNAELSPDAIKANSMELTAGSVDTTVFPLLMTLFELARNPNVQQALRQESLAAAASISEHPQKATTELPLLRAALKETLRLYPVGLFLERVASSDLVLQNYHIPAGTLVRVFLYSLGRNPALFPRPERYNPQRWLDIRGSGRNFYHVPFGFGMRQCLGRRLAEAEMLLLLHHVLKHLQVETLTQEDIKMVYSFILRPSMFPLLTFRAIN

Aromatase = molecular target: T3, Aromatase (Homo sapiens, UniProt P11511); assay: Inhibition of human CYP19 using [1beta-3H]androstenedione as substrate by 3H2O method
T3 sequence (P11511 whole entry): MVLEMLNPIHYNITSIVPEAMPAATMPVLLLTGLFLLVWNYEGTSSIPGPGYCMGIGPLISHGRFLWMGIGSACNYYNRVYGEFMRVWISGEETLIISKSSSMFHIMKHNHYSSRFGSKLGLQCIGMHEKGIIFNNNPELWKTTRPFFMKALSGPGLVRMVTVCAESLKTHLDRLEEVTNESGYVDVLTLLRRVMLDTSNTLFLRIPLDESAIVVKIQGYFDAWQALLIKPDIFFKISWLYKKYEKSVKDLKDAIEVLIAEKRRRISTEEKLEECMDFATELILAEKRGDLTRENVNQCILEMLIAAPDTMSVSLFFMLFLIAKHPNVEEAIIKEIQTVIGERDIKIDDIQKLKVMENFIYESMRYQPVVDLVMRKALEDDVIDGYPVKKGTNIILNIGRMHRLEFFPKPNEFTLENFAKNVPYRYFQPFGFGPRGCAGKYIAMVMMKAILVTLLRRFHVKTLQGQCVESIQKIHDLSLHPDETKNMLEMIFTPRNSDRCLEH

CYP19 (aromatase) = molecular target: T4, CYP19 (aromatase) (Homo sapiens, UniProt P11511); assay: Inhibition of human CYP19 using [1beta-3H]androstenedione as substrate at 500 nM by 3H2O method; details: probe [1beta-3H]androstenedione
T4 sequence (P11511 whole entry): T3 sequence (P11511 whole entry)
Summary of the method: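 Human placental microsomes as CYP19 source. [1β-³H]androstenedione substrate at 500 nM, activity read by ³H₂O release. IC50 is the mean of at least three experiments (relative SD under 25%).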

CYP17 = molecular target: T5, CYP17 (Homo sapiens, UniProt P05093); assay: Inhibition of human CYP17 expressed in Escherichia coli using progesterone as substrate at 2 uM; details: probe progesterone
T5 sequence (P05093 whole entry): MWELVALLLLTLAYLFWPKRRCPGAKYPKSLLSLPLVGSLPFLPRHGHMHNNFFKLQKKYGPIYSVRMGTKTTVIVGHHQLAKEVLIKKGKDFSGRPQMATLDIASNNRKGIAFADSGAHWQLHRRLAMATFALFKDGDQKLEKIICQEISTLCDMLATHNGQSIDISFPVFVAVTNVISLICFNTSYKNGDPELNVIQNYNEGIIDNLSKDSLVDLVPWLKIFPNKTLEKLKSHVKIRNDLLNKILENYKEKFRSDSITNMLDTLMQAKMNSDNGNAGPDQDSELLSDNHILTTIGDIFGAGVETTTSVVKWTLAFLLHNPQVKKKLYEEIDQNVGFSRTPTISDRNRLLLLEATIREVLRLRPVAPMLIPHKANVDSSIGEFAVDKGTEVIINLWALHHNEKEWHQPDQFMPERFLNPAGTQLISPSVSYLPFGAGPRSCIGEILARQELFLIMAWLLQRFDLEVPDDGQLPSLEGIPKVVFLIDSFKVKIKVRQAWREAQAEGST
Summary of the method: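 Enzyme source was the 90000g sediment of E. coli coexpressing human CYP17 and cytochrome P450 reductase. Progesterone substrate at 25 μM, NADPH cofactor, inhibitor at 2 μM. Percent inhibition is the mean of at least two experiments (SD under 10%).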

Compound | Ratio IC50 (V79MZh) | IC50 [1] | IC50 [2] | IC50 (Aromatase) | inhibition at 500 nM (CYP19 (aromatase)) | inhibition at 2 µM (CYP17)
O=C1CCc2cc(C(c3ccncc3)c3cc(C(F)(F)F)cc(C(F)(F)F)c3)cc3c2N1CC3 (centres undefined) | > 3 | 1580 nM | > 5000 nM | 246 nM | – | –
O=C1CCc2cc(C(c3ccccc3)c3cccnc3)cc3c2N1CC3 (centres undefined) | 0.5 | 132 nM | 68 nM | 2130 nM | – | –
CC(c1ccncc1)c1cc2c3c(c1)CCN3C(=O)CC2 (centres undefined) | 1.9 | 74 nM | 140 nM | 1500 nM | – | –
O=C1CCc2cc(C(O)c3cccnc3)cc3c2N1CC3 (centres undefined) | < 0.1 | > 5000 nM | 750 nM | > 5000 nM | – | –
O=C1CCc2cc(-c3cccnc3)cc3c2N1CC3 | 650 | 1.1 nM | 715 nM | – | 18% | –
O=C1CCc2cc(C(c3ccc(F)cc3)c3cccnc3)cc3c2N1CC3 (centres undefined) | 0.1 | 587 nM | 78 nM | 140 nM | – | –
COc1ccc(C(c2ccncc2)c2cc3c4c(c2)CCN4C(=O)CC3)cc1 (single isomer, unassigned; (+)) [listing 1 of 2 here] | 37 | – | – | – | – | –
O=C1CCc2cc(C(O)c3ccncc3)cc3c2N1CC3 (centres undefined) | 0.6 | 563 nM | 347 nM | > 5000 nM | – | < 3%
CC(C)C(c1ccncc1)c1cc2c3c(c1)CCN3C(=O)CC2 (centres undefined) | 1.9 | 750 nM | 1420 nM | 889 nM | – | –
C=C(c1ccncc1)c1cc2c3c(c1)CCN3C(=O)CC2 | 13 | 96 nM | 1230 nM | 565 nM | – | 17%
COc1ccccc1C(c1ccncc1)c1cc2c3c(c1)CCN3C(=O)CC2 (centres undefined) | 2.2 | 128 nM | 276 nM | 81 nM | – | 33%
N#Cc1ccc(C2CCCc3cncn32)cc1 (centres undefined) [FADROZOLE] | – | – | – | – | – | < 3%
O=C1CCc2cc(Cc3ccncc3)cc3c2N1CC3 | 1.1 | 204 nM | 224 nM | 2130 nM | – | 8%
COc1ccc(C(c2ccncc2)c2cc3c4c(c2)CCN4C(=O)CC3)cc1 (stereo in doubt; 3k) [listing 1 of 2 here] | – | 52 nM | 810 nM | 124 nM | – | 53%
O=C1CCc2cc(C(c3ccncc3)c3ccc(F)cc3)cc3c2N1CC3 (centres undefined) | 1.6 | 56 nM | 88 nM | 116 nM | – | 55%
O=C1CCc2cc(C(O)(c3ccccc3)c3ccncc3)cc3c2N1CC3 (centres undefined) | 8.8 | 85 nM | 745 nM | 105 nM | – | 43%
O=C1CCc2cc(C(c3cccnc3)c3cccc(Cl)c3)cc3c2N1CC3 (centres undefined) | < 0.1 | > 5000 nM | 36 nM | 1350 nM | – | –

Compound | Ratio IC50 (V79MZh) | IC50 [1] | IC50 [2] | IC50 (Aromatase) | inhibition at 500 nM (CYP19 (aromatase)) | inhibition at 2 µM (CYP17)
N#Cc1ccc(C(c2ccc(C#N)cc2)n2cncn2)cc1 [LETROZOLE] | – | 1420 nM | 2620 nM | – | – | 7%
COc1ccc(C(c2ccncc2)c2cc3c4c(c2)CCN4C(=O)CC3)cc1 (single isomer, unassigned; (-)) [listing 1 of 2 here] | 6.9 | – | – | – | – | –
Cc1cccc(C(c2ccncc2)c2cc3c4c(c2)CCN4C(=O)CC3)c1 (centres undefined) | 33 | 41 nM | 1340 nM | 32 nM | – | 46%
COc1ccc(C(c2ccncc2)c2cc3c4c(c2)CCN4C(=O)CC3)cc1 (single isomer, unassigned; (-)) [listing 2 of 2 here] | – | 74 nM | 511 nM | 92 nM | – | –
COc1ccc(C(c2ccncc2)c2cc3c4c(c2)CCN4C(=O)CC3)cc1 (stereo in doubt; 3k) [listing 2 of 2 here] | 16 | – | – | – | – | –
O=C1CCc2cc(Cc3cccnc3)cc3c2N1CC3 | 0.2 | 74 nM | 16 nM | 3340 nM | – | < 3%
O=C1CCc2cc(C(c3ccncc3)c3cccc(Cl)c3)cc3c2N1CC3 (centres undefined) | 13 | 51 nM | 646 nM | 19 nM | – | 58%
COc1ccccc1C(c1cccnc1)c1cc2c3c(c1)CCN3C(=O)CC2 (centres undefined) | < 0.3 | > 5000 nM | 2270 nM | 3660 nM | – | –
O=C1CCc2cc(C(c3ccncc3)c3ccc(Cl)cc3)cc3c2N1CC3 (centres undefined) | 2.9 | 32 nM | 92 nM | 55 nM | – | 60%
O=C1CCc2cc(C(c3ccncc3)C3CCCCC3)cc3c2N1CC3 (centres undefined) | > 4 | 1290 nM | > 5000 nM | 74 nM | – | –
COc1ccc(C(c2ccncc2)c2cc3c4c(c2)CCN4C(=O)CC3)cc1 (single isomer, unassigned; (+)) [listing 2 of 2 here] | – | 46 nM | 1690 nM | 273 nM | – | –
CC(c1cccnc1)c1cc2c3c(c1)CCN3C(=O)CC2 (centres undefined) | 0.1 | 37 nM | 4 nM | > 5000 nM | – | < 3%
O=C1CCc2cc(C(c3ccccc3)c3ccncc3)cc3c2N1CC3 (centres undefined) | 14 | 390 nM | 5400 nM | 880 nM | – | –
COc1cccc(C(c2ccncc2)c2cc3c4c(c2)CCN4C(=O)CC3)c1 (centres undefined) | 18 | 139 nM | 2540 nM | 59 nM | – | 50%
C=C(c1cccnc1)c1cc2c3c(c1)CCN3C(=O)CC2 | 0.1 | 468 nM | 41 nM | > 5000 nM | – | < 3%
Cc1cccc(C(c2cccnc2)c2cc3c4c(c2)CCN4C(=O)CC3)c1 (centres undefined) | < 0.2 | > 5000 nM | 1220 nM | > 5000 nM | – | –
O=C1CCc2cc(C(c3ccncc3)c3cccc(F)c3)cc3c2N1CC3 (centres undefined) | 6 | 88 nM | 532 nM | 74 nM | – | –
